Where “and” joins values, the source holds several entries; their conditions need not be identical. Identical values can stand only once.
Test system: Fibroblast
Test: Multiplex assay against human fibroblast
Format: toxicity, cell-based
How it was run: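 Four dyes were applied at seeding to live cells: Hoechst33342, BioTracker Green Microtubule Cytoskeleton Dye, MitoTracker Red and Annexin V Alexa Fluor 680. Imaging after compound addition used a CQ1 microscope at 37°C and 5% CO2. CellPathfinder machine-learning gating then sorted cells into Hoechst high-intensity objects or normal cells, normal cells into healthy, pyknosed or fragmented nuclei, and pyknosed cells into mitotic or apoptotic, with tubulin, mitochondrial-mass and membrane-permeability phenotypes given as per cents of healthy-nucleus cells.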

[1] = 12 h, 1 µM, compound concentration 1 uM
[2] = 12 h, 10 µM, compound concentration 10 uM
[3] = 24 h, 1 µM, compound concentration 1 uM
[4] = 24 h, 10 µM, compound concentration 10 uM
[5] = 48 h, 1 µM, compound concentration 1 uM
[6] = 48 h, 10 µM, compound concentration 10 uM

Cc1noc(-c2ccc(-c3ccc(CC(=O)O)cc3)cc2)c1NC(=O)O[C@H](C)c1ccccc1Cl
Population Apoptotic (%) [1]: 22% and 58% | Population Fragmented Nuclei (%) [1]: 14% and 21% | Population Healthy Nuclei (%) [1]: 77% and 60% | Population Hoechst High Intensity Objects (%) [1]: 0% and 5% | Population Membrane Permeable-Phenotype (%) [1]: 0% and 5% | Population Mitochondria Different-Phenotype (%) [1]: 1% and 2% | Population Mitotic Cells (%) [1]: 77% and 41% | Population Normal (%) [1]: 100% and 95% | Population Pyknosed Nuclei (%) [1]: 8% and 18% | Population Tubulin-Different-Phenotype (%) [1]: 10% and 26% | Total Cell Count [1]: 106 and 140 | Population Apoptotic (%) [2]: 40% and 29% | Population Fragmented Nuclei (%) [2]: 20% and 17% | Population Healthy Nuclei (%) [2]: 62% and 45% | Population Hoechst High Intensity Objects (%) [2]: 1% and 6% | Population Membrane Permeable-Phenotype (%) [2]: 1% and 2% | Population Mitochondria Different-Phenotype (%) [2]: 6% and 10% | Population Mitotic Cells (%) [2]: 60% and 70% | Population Normal (%) [2]: 98% and 93% | Population Pyknosed Nuclei (%) [2]: 17% and 36% | Population Tubulin-Different-Phenotype (%) [2]: 31% and 57% | Total Cell Count [2]: 119 and 90 | Population Apoptotic (%) [3]: 20% and 52% | Population Fragmented Nuclei (%) [3]: 16% and 30% | Population Healthy Nuclei (%) [3]: 78% and 57% | Population Hoechst High Intensity Objects (%) [3]: 0% and 2% | Population Membrane Permeable-Phenotype (%) [3]: 0% and 1% | Population Mitochondria Different-Phenotype (%) [3]: 1% and 7% | Population Mitotic Cells (%) [3]: 80% and 47% | Population Normal (%) [3]: 100% and 97% | Population Pyknosed Nuclei (%) [3]: 4% and 12% | Population Tubulin-Different-Phenotype (%) [3]: 10% and 28% | Total Cell Count [3]: 102 and 161 | Population Apoptotic (%) [4]: 50% and 32% | Population Fragmented Nuclei (%) [4]: 20% and 26% | Population Healthy Nuclei (%) [4]: 68% and 41% | Population Hoechst High Intensity Objects (%) [4]: 1% | Population Membrane Permeable-Phenotype (%) [4]: 0% | Population Mitochondria Different-Phenotype (%) [4]: 7% and 10% | Population Mitotic Cells (%) [4]: 50% and 67% | Population Normal (%) [4]: 98% | Population Pyknosed Nuclei (%) [4]: 11% and 31% | Population Tubulin-Different-Phenotype (%) [4]: 29% and 65% | Total Cell Count [4]: 122 and 98 | Population Apoptotic (%) [5]: 44% and 60% | Population Fragmented Nuclei (%) [5]: 18% and 35% | Population Healthy Nuclei (%) [5]: 73% and 55% | Population Hoechst High Intensity Objects (%) [5]: 1% and 2% | Population Membrane Permeable-Phenotype (%) [5]: 1% and 5% | Population Mitochondria Different-Phenotype (%) [5]: 1% and 3% | Population Mitotic Cells (%) [5]: 55% and 40% | Population Normal (%) [5]: 98% and 97% | Population Pyknosed Nuclei (%) [5]: 8% | Population Tubulin-Different-Phenotype (%) [5]: 16% and 25% | Total Cell Count [5]: 112 and 171 | Population Apoptotic (%) [6]: 23% and 39% | Population Fragmented Nuclei (%) [6]: 30% and 40% | Population Healthy Nuclei (%) [6]: 55% and 37% | Population Hoechst High Intensity Objects (%) [6]: 4% and 2% | Population Membrane Permeable-Phenotype (%) [6]: 2% and 0% | Population Mitochondria Different-Phenotype (%) [6]: 4% and 10% | Population Mitotic Cells (%) [6]: 76% and 60% | Population Normal (%) [6]: 95% and 97% | Population Pyknosed Nuclei (%) [6]: 13% and 22% | Population Tubulin-Different-Phenotype (%) [6]: 35% and 69% | Total Cell Count [6]: 133 and 107

C[C@@H]1CC(=O)Nc2cccc(-c3ccc4c(c3)c(-c3cnn(C)c3)nn4C)c2N1
Population Apoptotic (%) [1]: 38% | Population Fragmented Nuclei (%) [1]: 20% and 26% | Population Healthy Nuclei (%) [1]: 63% and 47% | Population Hoechst High Intensity Objects (%) [1]: 1% and 5% | Population Membrane Permeable-Phenotype (%) [1]: 0% and 8% | Population Mitochondria Different-Phenotype (%) [1]: 4% and 12% | Population Mitotic Cells (%) [1]: 61% | Population Normal (%) [1]: 98% and 94% | Population Pyknosed Nuclei (%) [1]: 15% and 26% | Population Tubulin-Different-Phenotype (%) [1]: 31% and 51% | Total Cell Count [1]: 115 and 105 | Population Apoptotic (%) [2]: 40% and 30% | Population Fragmented Nuclei (%) [2]: 17% and 11% | Population Healthy Nuclei (%) [2]: 65% and 58% | Population Hoechst High Intensity Objects (%) [2]: 5% and 6% | Population Membrane Permeable-Phenotype (%) [2]: 1% and 7% | Population Mitotic Cells (%) [2]: 59% and 69% | Population Normal (%) [2]: 94% and 93% | Population Pyknosed Nuclei (%) [2]: 17% and 30% | Population Tubulin-Different-Phenotype (%) [2]: 63% and 68% | Total Cell Count [2]: 161 and 126 | Population Apoptotic (%) [3]: 57% and 35% | Population Fragmented Nuclei (%) [3]: 16% and 29% | Population Healthy Nuclei (%) [3]: 67% and 50% | Population Hoechst High Intensity Objects (%) [3]: 2% and 7% | Population Membrane Permeable-Phenotype (%) [3]: 2% and 11% | Population Mitochondria Different-Phenotype (%) [3]: 5% and 9% | Population Mitotic Cells (%) [3]: 42% and 65% | Population Normal (%) [3]: 97% and 92% | Population Pyknosed Nuclei (%) [3]: 15% and 19% | Population Tubulin-Different-Phenotype (%) [3]: 33% and 60% | Total Cell Count [3]: 122 and 112 | Population Apoptotic (%) [4]: 75% and 42% | Population Fragmented Nuclei (%) [4]: 19% and 13% | Population Healthy Nuclei (%) [4]: 69% and 57% | Population Hoechst High Intensity Objects (%) [4]: 10% and 5% | Population Membrane Permeable-Phenotype (%) [4]: 0% and 1% | Population Mitotic Cells (%) [4]: 25% and 57% | Population Normal (%) [4]: 89% and 94% | Population Pyknosed Nuclei (%) [4]: 11% and 29% | Population Tubulin-Different-Phenotype (%) [4]: 66% and 76% | Total Cell Count [4]: 158 and 119 | Population Apoptotic (%) [5]: 50% and 30% | Population Fragmented Nuclei (%) [5]: 25% and 36% | Population Healthy Nuclei (%) [5]: 60% and 50% | Population Hoechst High Intensity Objects (%) [5]: 5% and 2% | Population Mitochondria Different-Phenotype (%) [5]: 6% and 8% | Population Mitotic Cells (%) [5]: 50% and 69% | Population Normal (%) [5]: 94% and 97% | Population Pyknosed Nuclei (%) [5]: 14% and 13% | Population Tubulin-Different-Phenotype (%) [5]: 21% and 60% | Total Cell Count [5]: 114 and 102 | Population Apoptotic (%) [6]: 92% and 60% | Population Fragmented Nuclei (%) [6]: 17% | Population Healthy Nuclei (%) [6]: 73% and 62% | Population Hoechst High Intensity Objects (%) [6]: 3% and 4% | Population Membrane Permeable-Phenotype (%) [6]: 0% and 6% | Population Normal (%) [6]: 96% and 95% | Population Pyknosed Nuclei (%) [6]: 8% and 19% | Population Tubulin-Different-Phenotype (%) [6]: 68% and 69% | Total Cell Count [6]: 162 and 122
